Source: publication PMC8535816 (Science Advances, 2021)
Positions of bridges follow the written chain, without caps; N, C: chain ends. No end group written: not given here. *: point of attachment. Biotin = O=C1N[C@H]2[C@H](CS[C@H]2CCCCC(=O)*)N1; Ahx = NCCCCCC(=O)O

What was measured:
[1] = tested on: primary rat OLs; experiment: cAMP production in primary rat OLs; format: cell-based
How it was run: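 Rat OPCs were transduced with lentiviral shRNA against GPR37 and kept with CNTF and T3 for 48 h. They were then plated at 1 × 10^4/well on poly-L-lysine. Cells received forskolin plus the test compound at the indicated concentrations for 30 min. Intracellular cAMP was measured by cAMP-Glo Max luminescence to give concentration-response curves. Runs were repeated at least four times, each in triplicate.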

[2] = target: T1, human GPR37 (Homo sapiens, UniProt O15354); experiment: Intracellular calcium; format: cell-based; conditions: then OCN, GPR37-transfected HEK293-GCaMP6s cells
T1 sequence (O15354 27-613): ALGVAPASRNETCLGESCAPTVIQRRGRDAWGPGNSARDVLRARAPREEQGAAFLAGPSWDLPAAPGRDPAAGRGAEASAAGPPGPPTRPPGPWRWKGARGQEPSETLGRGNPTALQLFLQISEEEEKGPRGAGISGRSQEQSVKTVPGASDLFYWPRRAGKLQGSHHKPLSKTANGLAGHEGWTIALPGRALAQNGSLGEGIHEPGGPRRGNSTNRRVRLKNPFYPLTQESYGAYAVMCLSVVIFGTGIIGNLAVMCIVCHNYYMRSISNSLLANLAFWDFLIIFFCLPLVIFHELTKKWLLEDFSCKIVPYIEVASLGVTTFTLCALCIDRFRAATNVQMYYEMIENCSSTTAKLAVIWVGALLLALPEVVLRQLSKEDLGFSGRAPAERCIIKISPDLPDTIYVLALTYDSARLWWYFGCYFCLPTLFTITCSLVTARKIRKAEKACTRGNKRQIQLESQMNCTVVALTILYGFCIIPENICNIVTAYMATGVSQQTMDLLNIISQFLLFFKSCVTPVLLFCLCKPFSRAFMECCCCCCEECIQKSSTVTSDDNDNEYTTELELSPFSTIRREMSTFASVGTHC
How it was run: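 HEK293 cells stably expressing GCaMP6s (made by lentiviral infection of HEK293T) were transfected with human GPR37 for 48 h. Medium was swapped for HBSS with Ca2+/Mg2+ and cells held at 37°C for 30 min. Pretreatment was anti-GPR37 antibody or pertussis toxin, then OCN 20 nM. GCaMP6s fluorescence was imaged at 1 s intervals.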

[3] = tested on: primary rat OLs; experiment: ERK phosphorylation; format: cell-based
[4] = OCN level in CC and SC after ICV delivery into OCN^−/− mice; format: in vivo, mouse; conditions: ICV infusion 100 ng/day for 10 days, n = 5
[5] = tested on: OCN^−/− mice; experiment: ICV delivery of OCN into OCN^−/− mice: OPC/OL numbers and myelin proteins; format: in vivo, mouse; conditions: ICV 100 ng/day for 10 days
How it was run: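 OCN−/− mice received synthesized mouse OCN at 100 ng/day, or PBS, by ICV infusion for 10 days. For proliferation, BrdU at 100 μg/g was given i.p. 2 days before sacrifice, and sections were co-stained for BrdU/PDGFRα. For differentiation, BrdU at 200 μg/g was pulsed for four consecutive days from the start of treatment, with BrdU/CC1 co-staining at the end. Positive cells were counted per 0.25 mm2 in CC.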

[6] = target: T1, human GPR37; experiment: cAMP production, GPR37-transfected HEK293 cells; format: cell-based; conditions: forskolin and/or OCN 30 min, cAMP-Glo Max
How it was run: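 HEK293 cells were transfected with human GPR37 for 48 h, then seeded on poly-L-lysine-coated plates. They were exposed to forskolin and/or graded OCN for 30 min. cAMP was measured by luminescent cAMP-Glo Max assay. At least four experiments, each in triplicate.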

[7] = tested on: primary rat OLs; experiment: Myrf expression in primary rat OLs; format: cell-based; conditions: n = 3 independent experiments
How it was run: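 OPCs came from forebrains of P1–P2 Sprague-Dawley rats. Mixed glia were grown up to 12 days on poly-L-lysine, and microglia were removed by shaking at 200 rpm. OPCs were transduced with lentiviral shRNA against GPR37, then differentiated with CNTF and T3 for 48 h. The resulting OLs were treated with the test compound in differentiation medium for 48 h before analysis.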

[8] = tested on: human GPR37L1; experiment: PRESTO-Tango β-arrestin recruitment, GPR37L1-transfected HTLA cells; format: cell-based; conditions: cells expressing GPR37L1 (HTLA)
How it was run: (§1)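 HTLA cells (HEK293 carrying a tTA-luciferase reporter and β-arrestin2–TEV), kept under puromycin 2 μg/ml plus hygromycin B 100 μg/ml, expressing GPR37-Tango or GPR37L1-Tango. Seeded on poly-L-lysine; the next day given graded OCN concentrations in assay buffer for 24 h. Luciferase reagent (20-fold diluted) added for 15–20 min at 20–25°C; luminescence read as RLU. Concentration-response curves fitted.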

[9] = tested on: primary rat OPCs; experiment: OPC proliferation; format: cell-based; conditions: OCN 20 nM; EdU incorporation; n = 3 independent experiments
How it was run: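 Primary rat OPCs (P1–P2 Sprague-Dawley forebrain) were plated on poly-L-lysine at 1 × 10^4/well in 96-well plates. They were treated with the test compound at 20 nM before assessment. Proliferation was read by EdU incorporation with a commercial kit.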

[10] = tested on: primary rat OLs; experiment: Myelin PLP1 and MBP expression in primary rat OLs/OPCs in differentiation medium; format: cell-based; conditions: n = 3 independent experiments
[11] = tested on: OLs derived from primary rat OPCs; experiment: OL cell viability; format: cell-based; conditions: OCN 0 to 50 nM, up to 72 hours; MTT; n = 3 independent experiments
How it was run: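 Rat OPCs were plated on poly-L-lysine at 1 × 10^4 per well in 96-well plates, in the presence of CNTF and T3. Cells were exposed to the test compound at 0 to 50 nM, or for up to 72 h. Viability was read with a commercial MTT kit.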

[12] = tested on: OCN^−/− mice; experiment: Hot plate test; format: in vivo; conditions: mouse OCN 50 ng/g i.p. for 10 days, hot plate 53°C, n ≥ 6
How it was run: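 Mice aged 8 weeks were placed on a hot plate held at 53°C. Latency was scored as the time to lick or flick a hind paw, or to jump. The plate temperature was calibrated to give a withdrawal response within 10 to 15 s in control mice. OCN−/− mice received synthesized mouse OCN at 50 ng/g body weight i.p. for 10 days before testing.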

[13] = target: T1, human GPR37; experiment: ERK phosphorylation; format: cell-based; conditions: OCN 20 nM; GPR37-transfected HEK293 cells; immunoblot
How it was run: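 Human GPR37 introduced into HEK293 cells by calcium-phosphate transfection, then exposed to OCN 20 nM. Lysates made in RIPA buffer with protease inhibitors and assayed by BCA. 30–50 μg protein run on SDS-PAGE and blotted to PVDF or nitrocellulose. Blocked in 5% milk for 1 h, primary antibody overnight at 4°C, HRP secondary for 1 h at room temperature.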

[14] = target: T1, human GPR37; experiment: PRESTO-Tango β-arrestin recruitment, GPR37-transfected HTLA cells; format: cell-based
How it was run: as §1

[15] = ref [15]–[18]; cited from earlier work
[16] = tested on: WT mice; experiment: ICV delivery of OCN into WT mice: myelin PLP1 and MBP; format: in vivo, mouse; conditions: ICV 100 ng/day for 10 days, n ≥ 6
How it was run: (§2)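 Synthesized mouse OCN at 100 ng/day, or PBS, was infused ICV for 10 days before analysis. Tissue protein was extracted in RIPA buffer with protease inhibitors and quantified by BCA. Then 30 to 50 μg was run on SDS-PAGE and blotted. Blots were blocked in 5% milk for 1 h, incubated with primary antibody overnight at 4°C, then with HRP-secondary for 1 h at room temperature.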

[17] = tested on: OLs from GPR37^−/− mice; experiment: MBP expression in primary OLs from GPR37^−/− mice; format: cell-based, mouse; conditions: OPC from GPR37^−/− mice induced with T3; n = 3 independent experiments
How it was run: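 Primary OPCs were isolated from P7–P8 GPR37−/− mouse pups. They were differentiated into mature OLs with T3 and CNTF, then treated with the test compound. OPC purity and OL induction were checked with specific markers.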

[18] = tested on: GPR37^−/− mice; experiment: ICV delivery of OCN into GPR37^−/− mice: myelin PLP1 and MBP; format: in vivo, mouse; conditions: ICV 100 ng/day for 10 days, n ≥ 6
How it was run: as §2

[19] = tested on: neurons; conditions: neurons (DRN, MRN, VTA, CA3); ref [16], [22], [51]; cited from earlier work
[20] = tested on: human GPR37L1; experiment: Saturation binding of biotinylated OCN, GPR37L1-transfected cells; conditions: 2 hours at 37°C
How it was run: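 HEK293T cells were transfected with GPR37L1 and replated on poly-L-lysine at 36 h. After 24 h they received serial dilutions of biotinylated OCN in 0.5% BSA/Ca2+/Mg2+ PBS for 2 h at 37°C. Cells were then washed, fixed in 4% PFA, permeabilised with 0.3% Triton, given extra-avidin peroxidase for 30 min and TMB, and read at 450 nm. Nonspecific binding used 100 μM unlabelled OCN; specific binding was total minus nonspecific; Kd came from saturation curves.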

[21] = target: human GPR37 overexpressed on HEK293-based cells (human) (UniProt O15354); experiment: saturation binding of biotinylated ligand to transfected cells

pertussis toxin [PTX, reference compound]
effect of pretreatment on OCN-caused reduction of the intracellular cAMP level ([1]; PTX pretreatment): blocked | effect of pretreatment on OCN-triggered increase of iCa^2+ [2]: abolished | effect of pretreatment on OCN-caused boost of ERK phosphorylation ([3]; PTX pretreatment, primary rat OLs): blocked

YLGASVPSPDPLEPTREQCELNPACDELSDQYGLKTAYKRIYGITI [mouse OCN]
OCN level in CC and SC [4]: significant increase | BrdU^+/CC1^+ differentiation OLs ([5]; CC of OCN^−/− mice): decreased | CC1^+ cells ([5]; CC of OCN^−/− mice): decreased | numbers of BrdU^+/PDGFRα^+ proliferative OPCs ([5]; CC of OCN^−/− mice): rarely affected | numbers of total PDGFRα^+ OPCs ([5]; OCN^−/− mice): rarely affected | expression of myelin PLP1 and MBP ([5]; white matter regions (CC, SC) of OCN^−/− mice, n = 6): decreased

osteocalcin (YLGASVPSPDPLEPTREQCELNPACDELSDQYGLKTAYKRIYGITI; biotin (Biotin Protein Labeling Kit, Roche; sites not stated)) [OCN]
OCN-induced inhibition of intracellular cAMP production with GPR37 silenced ([1]; GPR37 shRNA): substantially prevented | intracellular cAMP level ([1]; forskolin and OCN 30 min): reduction of the intracellular cAMP level | cAMP production [6]: significantly inhibited cAMP production | down-regulation of Myrf by OCN with GPR37 knockdown ([7]; GPR37 shRNA, OCN 20 nM): abolished | expression of Myrf [7]: dose-dependently inhibited | luciferase responses (β-arrestin recruitment) [8]: failed to exert luciferase responses | OPC proliferation [9]: no effects | OCN's suppression of the MBP level with GPR37L1 silenced ([10]; primary rat OLs, GPR37L1 shRNA): unable to inhibit OCN’s suppression of the MBP level | expression of myelin PLP1 and MBP ([10]; primary rat OPCs in differentiation medium, immunoblot, immunostaining): dose-dependent reduction | OL cell viability [11]: no effects | deficit of thermal sensitivity (paw lick latency) [12]: partially rescued | ERK phosphorylation [13]: stimulated ERK phosphorylation | luciferase activity (β-arrestin recruitment) [14]: dose-dependent increase | ability of crossing the blood-brain barrier [15]: crossing the blood-brain barrier (BBB) | ERK phosphorylation ([3]; myelinating primary rat OLs): boost of ERK phosphorylation | expression of myelin PLP1 and MBP in CC [16]: significant down-regulation | myelin MBP response to OCN, GPR37 absent [17]: unresponsive | expression of myelin PLP1 and MBP in CC [18]: absent | synthesis of monoamine neurotransmitters [19]: promote the synthesis of monoamine neurotransmitters | synthesis of γ-aminobutyric acid (GABA) [19]: reduce the synthesis of γ-aminobutyric acid (GABA)

{Biotin-Ahx}-YLGASVPSPDPLEPTREQCELNPACDELSDQYGLKTAYKRIYGITI (disulfide 19-25; N-terminus assumed) [biotinylated OCN]
binding to GPR37L1 [20]: bound to GPR37 rather than GPR37L1

biotinylated osteocalcin (OCN), species not stated (peptide)
Kd [21]: 14.1 nM
